Data set [1] in a line: AUC in male Wistar Han rat at 10 mg/kg, po administered as single dose post overnight fasting measured upto 24 hrs by LC-MS/MS analysis. Set-up: route oral, dose 10 mg/kg, time <=24. The conditions noted are these: in vivo. Format: ADME, organism-based. The method in brief: (§1)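 Male Wistar Han rats were given single oral rising doses of 10, 100 or 300 mpk. AUC, Cmax, Tmax and MRT were derived from plasma exposure.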

Data set [2] can be described thus: Cmax in male Wistar Han rat at 10 mg/kg, po administered as single dose post overnight fasting measured upto 24 hrs by LC-MS/MS analysis. The settings on record: in vivo. Set-up: route oral, dose 10 mg/kg, time <=24. Format: ADME, organism-based. The procedure, abridged:
as §1

Data set [3] is described as follows: Drug concentration in Beagle dog at 5 mg/kg, po measured after 24 hrs by LC/MS analysis. Format: ADME, organism-based, Canis lupus familiaris. The settings on record: in vivo, read-out: Drug uptake. The procedure, abridged: (§2)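 Overnight-fasted male Wistar Han rats or Beagle dogs, two animals per group, 24 h study. IV in 60% PEG200 (rat 2 mg/kg, dog 1 mg/kg). PO in 10% Tween (rat 10 mg/kg, dog 5 mg/kg). Blood sampled up to 24 h, plasma separated by centrifugation, and drug measured by LC/MS. MRT reported for the IV route.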

The nature of data set [4]: MRT in male Wistar Han rat at 100 mg/kg, po administered as single dose post overnight fasting measured upto 24 hrs by LC-MS/MS analysis. The conditions noted are these: in vivo. Format: ADME, organism-based. The procedure, abridged:
as §1

A short description of data set [5]: AUC in male Wistar Han rat at 300 mg/kg, po administered as single dose post overnight fasting measured upto 24 hrs by LC-MS/MS analysis. Format: ADME, organism-based. Set-up: route oral, dose 300 mg/kg, time <=24. The settings on record: in vivo. The procedure, abridged:
as §1

A short description of data set [6]: MRT in male Wistar Han rat at 10 mg/kg, po administered as single dose post overnight fasting measured upto 24 hrs by LC-MS/MS analysis. Format: ADME, organism-based. The settings on record: in vivo. The method in brief: as §1
The nature of data set [7]: Cmax in male Wistar Han rat at 300 mg/kg, po administered as single dose post overnight fasting measured upto 24 hrs by LC-MS/MS analysis. It counts as ADME, organism-based. Set-up: route oral, dose 300 mg/kg, time <=24. The settings on record: in vivo. The procedure, abridged:
as §1

A short description of data set [8]: Cmax in male Wistar Han rat at 100 mg/kg, po administered as single dose post overnight fasting measured upto 24 hrs by LC-MS/MS analysis. It counts as ADME, organism-based. Set-up: route oral, dose 100 mg/kg, time <=24. The settings on record: in vivo. The procedure, abridged: as §1
The nature of data set [9]: Oral bioavailability in Beagle dog at 5 mg/kg post overnight fasting measured upto 24 hrs by LC-MS/MS analysis. Format: ADME, organism-based, Canis lupus familiaris. The settings on record: in vivo. The method in brief: as §2
The nature of data set [10]: AUC in Beagle dog at 5 mg/kg, po administered post overnight fasting measured upto 24 hrs by LC-MS/MS analysis. Format: ADME, organism-based, Canis lupus familiaris. Set-up: route oral, dose 5 mg/kg, time <=24. The conditions noted are these: in vivo. The procedure, abridged: as §2
The nature of data set [11]: Cmax in Beagle dog at 5 mg/kg, po administered post overnight fasting measured upto 24 hrs by LC-MS/MS analysis. Format: ADME, organism-based, Canis lupus familiaris. Set-up: route oral, dose 5 mg/kg, time <=24. The settings on record: in vivo. The procedure, abridged: as §2
Data set [12] can be described thus: AUC in male Wistar Han rat at 100 mg/kg, po administered as single dose post overnight fasting measured upto 24 hrs by LC-MS/MS analysis. It counts as ADME, organism-based. Set-up: route oral, dose 100 mg/kg, time <=24. The settings on record: in vivo. The procedure, abridged:
as §1

Data set [13] can be described thus: Clearance in Beagle dog at 1 mg/kg, iv administered post overnight fasting measured upto 24 hrs by LC-MS/MS analysis. It counts as ADME, organism-based, Canis lupus familiaris. The conditions noted are these: in vivo. The method in brief:
as §2

Data set [14] can be described thus: MRT in male Wistar Han rat at 300 mg/kg, po administered as single dose post overnight fasting measured upto 24 hrs by LC-MS/MS analysis. It counts as ADME, organism-based. The settings on record: in vivo. The method in brief: as §1
Data set [15] in a line: Mean residence time in Beagle dog at 1 mg/kg, iv administered post overnight fasting measured upto 24 hrs by LC-MS/MS analysis. The settings on record: in vivo.
A short description of data set [16]: Tmax in male Wistar Han rat at 10 mg/kg, po administered as single dose post overnight fasting measured upto 24 hrs by LC-MS/MS analysis. It counts as ADME, organism-based. The conditions noted are these: in vivo. The procedure, abridged:
as §1

Data set [17] can be described thus: Tmax in male Wistar Han rat at 300 mg/kg, po administered as single dose post overnight fasting measured upto 24 hrs by LC-MS/MS analysis. Format: ADME, organism-based. The settings on record: in vivo. The procedure, abridged:
as §1

Data set [18] in a line: Tmax in male Wistar Han rat at 100 mg/kg, po administered as single dose post overnight fasting measured upto 24 hrs by LC-MS/MS analysis. Format: ADME, organism-based. The conditions noted are these: in vivo. The procedure, abridged:
as §1

Take `COC(=O)N[C@H](C(=O)N1CCC[C@H]1c1ncc(-c2cc(F)c3c(c2)OC(c2ccc4c(c2)OCCC4)n2c-3cc3cc(-c4cnc([C@@H]5CCCN5C(=O)[C@@H](NC(=O)OC)C(C)C)[nH]4)ccc32)[nH]1)C(C)C.Cl.Cl` (stereo partly drawn): the AUC at 24 h in data set [1] came to 0.42 µM·h; in data set [5], 4.9 µM·h; in data set [10], 6.92 µM·h; in data set [12], 5.9 µM·h. Also, the Cmax in [2] stood at 40 nM; in data set [7] it was 400 nM; in data set [8], 350 nM; in [11], 1220 nM. Also, in data set [3], the concentration at 24 h came out at 51 nM. The MRT in [4] came out at 13 h; in data set [6], 8.5 h; in data set [14], 11 h; in data set [15], 11.4 h. Besides, the bioavailability in data set [9] was determined as 16%. In data set [13], this compound came in with a clearance of 2 mL/min/kg. Also, the figures for the Tmax in data set [16], in data set [17] and in data set [18] were 5 h, 8 h and 5 h, respectively.

A word on the AUC: it is concentration integrated over time. Broadly, the Cmax is the maximum level reached in the sampled fluid or tissue. In general, MRT refers to the average time that molecules of a dose stay in the body. As a reminder, the bioavailability is the share of a dose that reaches the circulation, judged against a reference dose that is usually intravenous. As a reminder, the clearance is a measure of how efficiently the substance is removed, as volume per time. Lower therefore signals a low capacity for elimination. Usually Tmax stands for the time from dosing to the highest level.

The values are drawn from ChEMBL document CHEMBL4715796, “Discovery of Chromane Containing Hepatitis C Virus (HCV) NS5A Inhibitors with Improved Potency against Resistance-Associated Variants” (J Med Chem, 2016).
